# Experimental data from different studies.
# Protocols differ between the studies behind these lines.
# PIK3CG: Phosphatidylinositol 4,5-bisphosphate 3-kinase catalytic subunit gamma isoform (PIK3CG, Homo sapiens, UniProt P48736)
# DHODH: Dihydroorotate dehydrogenase (quinone), mitochondrial (DHODH, Homo sapiens, UniProt Q02127)
# SCTR: Secretin receptor (SCTR, Homo sapiens, UniProt P47872)
Compound,target,test,quantity,result
Cc1nc(Nc2ccc3c(c2)/C(=C/c2ccccc2Cl)C(=O)N3)c2ccccc2n1,PIK3CG,"enzyme activity, inhibitor, ADP detection",IC50,34.5 nM
CCn1cc(C2CC2)c2c(CN3CCC(F)(F)C(C)(C)C3)n(C)nc2c1=O,DHODH,"enzyme activity, inhibitor, absorbance",IC50,> 100000 nM
Cc1cc([C@@H](C)Nc2ccccc2C(=O)O)c2nc(N3CCC(F)(F)CC3)c(C#N)c(=O)n2c1,PIK3CG,"enzyme activity, inhibitor, ADP detection",IC50,> 10000 nM
CCCc1ccc(/N=C(/Nc2nnc(C)s2)N2N=C(C)SC2c2ccc(C)cc2)cc1 (centres unmarked),SCTR,"cAMP, agonist, TR-FRET",EC50,> 50000 nM
CN[C@H]1CC[C@@H](c2ccc(Cl)c(Cl)c2)c2ccccc21,"Serine hydroxymethyltransferase, mitochondrial (SHMT2, Homo sapiens, UniProt P34897)","binding, MST",Kd,12000 nM
CC1=NN(/C(=N\c2ccccc2F)Nc2nnc(C)s2)C(c2ccc(C)cc2)S1 (centres unmarked),SCTR,"cAMP, agonist, TR-FRET",EC50,19800 nM
CCCc1cc(C(=O)Nc2ccc(C(C)=O)cc2)c(NC(=O)c2ccccc2)s1,"Prostaglandin G/H synthase 2 (PTGS2, Homo sapiens, UniProt P35354)","enzyme activity, inhibitor",IC50,1230 nM
CCn1ncc2c([C@](O)(c3ccc(C(F)(F)F)c(Cl)c3)C3CC3)n(C)nc2c1=O,DHODH,"enzyme activity, inhibitor",IC50,> 100000 nM
COc1cc2ncnc(N(C)c3ccc4c(c3)/C(=C/c3cccc(Cl)c3)C(=O)N4C)c2cc1OC,PIK3CG,"enzyme activity, inhibitor, ADP detection",IC50,118 nM
CCn1cc(C2CC2)c2c(CN3CCC(C)(F)CC3)n(C)nc2c1=O,DHODH,"enzyme activity, inhibitor, absorbance",IC50,> 100000 nM
CC1=NN(/C(=N/c2nnc(C)s2)Nc2ccc(C)c(C)c2)C(c2ccc(F)cc2)S1 (centres unmarked),SCTR,"cAMP, agonist, TR-FRET",EC50,800 nM
COc1cc2ncnc(Nc3ccc4c(c3)/C(=C/c3cccc(Cl)c3)C(=O)N4C)c2cc1OC,PIK3CG,"enzyme activity, inhibitor, ADP detection",IC50,197 nM
CC1=NN(/C(=N/c2nnc(C)s2)Nc2ccc(C)c(C)c2)C(c2ccc(-c3cccc(C(F)(F)F)c3)cc2)S1 (centres unmarked),SCTR,"cAMP, agonist, TR-FRET",EC50,500 nM
Cc1nn(C2CC2)c(=O)c2nn(C)c(Cc3ccc(C(F)(F)F)c(C#N)c3)c12,DHODH,"enzyme activity, inhibitor",IC50,30000 nM
COc1cc2ncnc(Nc3ccc4c(c3)/C(=C/c3ccccc3)C(=O)N4C)c2cc1OC,PIK3CG,"enzyme activity, inhibitor, ADP detection",IC50,194 nM
CC[C@@](O)(c1cnc(C(F)(F)F)c(Cl)c1)c1c2ncn(C3CC3)c(=O)c2nn1C,DHODH,"enzyme activity, inhibitor, absorbance",IC50,4000 to 6000 nM
Cc1nc(Nc2ccc3c(c2)CC(=O)N3)c2ccccc2n1,PIK3CG,"enzyme activity, inhibitor, ADP detection",IC50,568 nM
